Measured values as given in ChEMBL document CHEMBL1137811, “Four new bromotryptamine derivatives from the marine bryozoan Flustra foliacea” (J Nat Prod, 2002).
Active and inactive are the calls of the source.

Key:
Assay type in all cases: cell-based
Conditions in all cases: Oocyte
[1] = target: Potassium voltage-gated channel subfamily A member 1 (Rattus norvegicus) (UniProt P10499); experiment: Blockade of voltage-activated rat Kv1.1 potassium channel expressed in Xenopus laevis oocytes assessed as effect on evoked current upto 10 uM by two-electrode voltage clamp method
Chain of Potassium voltage-gated channel subfamily A member 1 (Rattus norvegicus) (P10499 whole entry): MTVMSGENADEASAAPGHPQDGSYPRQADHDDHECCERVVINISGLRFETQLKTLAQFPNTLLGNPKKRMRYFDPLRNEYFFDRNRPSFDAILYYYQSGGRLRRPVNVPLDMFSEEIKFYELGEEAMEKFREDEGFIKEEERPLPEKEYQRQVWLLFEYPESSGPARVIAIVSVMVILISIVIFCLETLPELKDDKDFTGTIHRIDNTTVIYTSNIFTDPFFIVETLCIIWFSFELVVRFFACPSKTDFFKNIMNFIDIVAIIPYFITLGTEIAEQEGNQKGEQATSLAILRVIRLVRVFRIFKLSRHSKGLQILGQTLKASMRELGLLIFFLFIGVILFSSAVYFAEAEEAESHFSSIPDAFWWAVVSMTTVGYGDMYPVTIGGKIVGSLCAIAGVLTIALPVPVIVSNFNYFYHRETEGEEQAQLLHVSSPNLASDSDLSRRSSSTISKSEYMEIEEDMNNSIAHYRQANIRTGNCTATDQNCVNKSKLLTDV
In short: (§1)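 Channels expressed in Xenopus laevis oocytes from injected cRNA (rat Kv1.1, rat Kv1.4 or rat brain type II Na channel), incubated 1-5 days. Vitelline membrane removed. Two-electrode voltage clamp, whole-cell currents; 2 M KCl electrodes, 0.6-1.0 MΩ. Filtered 1 kHz, sampled 4 kHz, P/n leak subtraction. Bath: frog Ringer's, pH 7.2. Compounds from DMSO stock, final up to 10 μM in bath; DMSO-only control.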

[2] = target: Sodium channel protein type 2 subunit alpha (Rattus norvegicus) (UniProt P04775); experiment: Blockade of voltage-activated rat brain Nav1.2 sodium channel type 2 channel expressed in Xenopus laevis oocytes assessed as effect on evoked current by two-electrode voltage clamp method; in short: as §1
Chain of Sodium channel protein type 2 subunit alpha (Rattus norvegicus) (P04775 whole entry, looked up): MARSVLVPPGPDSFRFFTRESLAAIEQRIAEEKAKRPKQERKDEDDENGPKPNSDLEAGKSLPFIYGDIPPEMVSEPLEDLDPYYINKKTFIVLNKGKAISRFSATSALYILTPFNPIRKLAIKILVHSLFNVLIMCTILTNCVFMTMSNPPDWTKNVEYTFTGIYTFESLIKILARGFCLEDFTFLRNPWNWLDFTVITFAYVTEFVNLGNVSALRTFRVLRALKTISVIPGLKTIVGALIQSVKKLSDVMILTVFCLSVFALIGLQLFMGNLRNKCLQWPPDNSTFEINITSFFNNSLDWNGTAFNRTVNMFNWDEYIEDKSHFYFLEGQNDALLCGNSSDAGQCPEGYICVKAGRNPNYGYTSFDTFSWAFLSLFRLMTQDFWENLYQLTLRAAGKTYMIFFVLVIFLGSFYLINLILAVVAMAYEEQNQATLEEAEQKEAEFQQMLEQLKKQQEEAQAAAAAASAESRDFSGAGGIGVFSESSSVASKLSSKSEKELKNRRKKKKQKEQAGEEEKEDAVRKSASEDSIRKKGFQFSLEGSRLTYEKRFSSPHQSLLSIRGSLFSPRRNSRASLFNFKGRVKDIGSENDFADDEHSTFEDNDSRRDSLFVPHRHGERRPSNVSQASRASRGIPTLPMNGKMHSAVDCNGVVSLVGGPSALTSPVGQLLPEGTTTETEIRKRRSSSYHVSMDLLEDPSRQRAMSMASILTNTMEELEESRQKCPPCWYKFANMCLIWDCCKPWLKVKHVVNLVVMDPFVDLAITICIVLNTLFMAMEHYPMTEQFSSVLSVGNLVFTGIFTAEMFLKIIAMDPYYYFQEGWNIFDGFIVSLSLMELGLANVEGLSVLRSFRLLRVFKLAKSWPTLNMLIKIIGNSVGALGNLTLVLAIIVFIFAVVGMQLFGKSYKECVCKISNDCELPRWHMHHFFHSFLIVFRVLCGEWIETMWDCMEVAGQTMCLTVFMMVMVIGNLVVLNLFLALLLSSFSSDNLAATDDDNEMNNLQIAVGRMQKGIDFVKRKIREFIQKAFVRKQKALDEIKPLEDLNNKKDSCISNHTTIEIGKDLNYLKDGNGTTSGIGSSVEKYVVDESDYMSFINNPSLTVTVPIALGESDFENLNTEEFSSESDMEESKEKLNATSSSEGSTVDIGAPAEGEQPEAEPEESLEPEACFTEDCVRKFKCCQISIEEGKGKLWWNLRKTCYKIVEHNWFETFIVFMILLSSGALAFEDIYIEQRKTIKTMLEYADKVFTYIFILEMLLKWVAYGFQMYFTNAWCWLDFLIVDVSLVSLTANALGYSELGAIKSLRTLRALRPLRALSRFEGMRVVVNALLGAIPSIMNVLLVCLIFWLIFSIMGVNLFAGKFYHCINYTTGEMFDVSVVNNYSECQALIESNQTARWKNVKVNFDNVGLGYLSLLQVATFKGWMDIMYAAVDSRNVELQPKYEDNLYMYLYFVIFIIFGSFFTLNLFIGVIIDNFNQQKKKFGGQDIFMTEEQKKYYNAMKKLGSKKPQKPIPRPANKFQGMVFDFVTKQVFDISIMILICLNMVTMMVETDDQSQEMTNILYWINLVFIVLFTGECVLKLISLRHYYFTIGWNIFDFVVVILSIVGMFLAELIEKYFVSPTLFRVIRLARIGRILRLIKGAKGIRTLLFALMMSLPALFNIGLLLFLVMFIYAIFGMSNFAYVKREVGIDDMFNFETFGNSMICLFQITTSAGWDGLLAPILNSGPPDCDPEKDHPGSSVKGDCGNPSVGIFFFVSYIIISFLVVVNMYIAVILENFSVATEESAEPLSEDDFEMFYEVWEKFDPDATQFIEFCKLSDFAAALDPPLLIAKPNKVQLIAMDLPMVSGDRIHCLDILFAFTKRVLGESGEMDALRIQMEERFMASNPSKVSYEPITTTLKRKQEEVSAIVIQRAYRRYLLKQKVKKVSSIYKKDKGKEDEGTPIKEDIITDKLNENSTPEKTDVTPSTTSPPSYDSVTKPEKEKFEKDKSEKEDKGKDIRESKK

[3] = target: Potassium voltage-gated channel subfamily A member 4 (Rattus norvegicus) (UniProt P15385); experiment: Blockade of voltage-activated rat Kv1.4 potassium channel expressed in Xenopus laevis oocytes assessed as effect on evoked current upto 10 uM by two-electrode voltage clamp method; in short: as §1
Chain of Potassium voltage-gated channel subfamily A member 4 (Rattus norvegicus) (P15385 whole entry): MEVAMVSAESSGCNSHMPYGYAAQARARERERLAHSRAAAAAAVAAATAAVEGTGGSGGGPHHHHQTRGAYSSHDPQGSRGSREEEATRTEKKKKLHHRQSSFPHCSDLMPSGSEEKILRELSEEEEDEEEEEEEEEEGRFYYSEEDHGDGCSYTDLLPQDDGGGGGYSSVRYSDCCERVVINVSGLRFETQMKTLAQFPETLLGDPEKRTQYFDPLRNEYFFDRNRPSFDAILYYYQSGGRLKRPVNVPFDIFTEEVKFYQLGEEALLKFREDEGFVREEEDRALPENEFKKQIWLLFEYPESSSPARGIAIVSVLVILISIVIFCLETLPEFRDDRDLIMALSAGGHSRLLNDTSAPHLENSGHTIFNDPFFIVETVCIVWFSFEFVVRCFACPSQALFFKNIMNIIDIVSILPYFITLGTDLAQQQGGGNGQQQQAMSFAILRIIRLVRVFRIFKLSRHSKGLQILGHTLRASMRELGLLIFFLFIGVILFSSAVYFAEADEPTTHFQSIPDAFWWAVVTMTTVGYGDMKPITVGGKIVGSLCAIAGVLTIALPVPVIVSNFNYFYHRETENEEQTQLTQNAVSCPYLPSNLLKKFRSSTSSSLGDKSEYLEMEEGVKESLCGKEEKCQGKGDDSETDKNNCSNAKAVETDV

Measured: Activity

C=CC(C)(C)[C@@]12CCN(C)C1=Nc1cc(Br)ccc12
inactive: all assays above

C=CC(C)(C)[C@@]12CCN(C)[C@@H]1N(CC=C(C)C)c1cc(Br)ccc12
inactive: all assays above

C=CC(C)(C)[C@@]12CCN(C)[C@@H]1Nc1cc(Br)ccc12
inactive: all assays above

C=CC(C)(C)c1[nH]c2cc(Br)ccc2c1CCNC
inactive: all assays above
